Source: ChEMBL document CHEMBL1130252, “5-HT1B receptor antagonist properties of novel arylpiperazide derivatives of 1-naphthylpiperazine” (J Med Chem, 1997)

What was measured:
[1] = target: T1, 5-hydroxytryptamine receptor 1B (Homo sapiens, UniProt P28222); test: Receptor binding affinity for cloned human 5-hydroxytryptamine 1B receptor in Cos-7 cells; type: cell-based
[2] = target: 5-hydroxytryptamine receptor 1D (Homo sapiens, UniProt P28221); test: Receptor binding affinity for cloned human 5-hydroxytryptamine 1D receptor in Cos-7 cells; type: cell-based
[3] = target: T1, 5-hydroxytryptamine receptor 1B; test: Antagonism tested at 1 uM against the agonist-induced inhibitory effect of 10 nM 5-carbamoyltryptamine(5-CT); type: functional
How it was run: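 Run in the same forskolin-stimulated cAMP system, with h5-HT1B receptors expressed in CHO-K1 cells. The compound at 1 µM was tested against the inhibition of cAMP formation produced by 10 nM 5-CT. Values are the mean of two or three experiments, each in duplicate.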

[4] = target: T1, 5-hydroxytryptamine receptor 1B; test: Percentage Maximal inhibition obtained with 1 uM 5-HT against 5-hydroxytryptamine 1B receptor
How it was run: (§1)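 Human 5-HT1B receptors expressed in CHO-K1 cells. Agonist response read as inhibition of forskolin-stimulated cAMP formation. EC50 determined, and Emax expressed as a percentage of the maximal inhibition produced by 1 µM 5-HT. Values are the mean of two or three experiments, each run in duplicate, with individual values typically within ±10-20% of the mean.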

[5] = target: T2, 5-hydroxytryptamine receptor 1A (Homo sapiens, UniProt P08908); test: Receptor binding affinity for cloned human 5-hydroxytryptamine 1A receptor in HeLa cells; type: cell-based
T2 sequence (P08908 whole entry): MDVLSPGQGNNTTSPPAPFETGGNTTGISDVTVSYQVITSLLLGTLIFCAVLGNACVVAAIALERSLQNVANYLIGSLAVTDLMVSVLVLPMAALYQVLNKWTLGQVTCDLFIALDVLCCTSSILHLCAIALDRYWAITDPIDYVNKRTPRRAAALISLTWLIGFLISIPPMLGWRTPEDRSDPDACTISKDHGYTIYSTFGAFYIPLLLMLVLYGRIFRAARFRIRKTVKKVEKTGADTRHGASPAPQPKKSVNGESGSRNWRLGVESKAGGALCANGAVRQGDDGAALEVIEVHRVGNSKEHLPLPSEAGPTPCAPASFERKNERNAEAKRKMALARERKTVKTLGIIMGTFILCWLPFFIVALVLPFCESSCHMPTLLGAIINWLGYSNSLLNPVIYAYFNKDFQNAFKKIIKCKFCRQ

[6] = target: T1, 5-hydroxytryptamine receptor 1B; test: Agonist activity at 5-hydroxytryptamine 1B receptor by measuring the inhibition of forskolin-stimulated cAMP formation; type: functional; how it was run: as §1
[7] = target: T1, 5-hydroxytryptamine receptor 1B; conditions: 1 uM

T1 sequence (P28222 whole entry): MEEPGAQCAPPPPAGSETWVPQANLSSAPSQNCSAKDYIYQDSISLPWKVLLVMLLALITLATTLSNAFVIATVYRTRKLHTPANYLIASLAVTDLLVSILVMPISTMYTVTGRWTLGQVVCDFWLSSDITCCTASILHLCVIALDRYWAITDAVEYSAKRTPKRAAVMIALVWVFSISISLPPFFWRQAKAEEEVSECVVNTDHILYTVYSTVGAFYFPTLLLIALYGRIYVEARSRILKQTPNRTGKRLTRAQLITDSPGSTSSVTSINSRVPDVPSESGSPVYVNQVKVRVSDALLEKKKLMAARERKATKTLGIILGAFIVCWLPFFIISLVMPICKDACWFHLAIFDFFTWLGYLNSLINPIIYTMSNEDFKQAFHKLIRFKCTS
Sequence of 5-hydroxytryptamine receptor 1D (P28221 whole entry): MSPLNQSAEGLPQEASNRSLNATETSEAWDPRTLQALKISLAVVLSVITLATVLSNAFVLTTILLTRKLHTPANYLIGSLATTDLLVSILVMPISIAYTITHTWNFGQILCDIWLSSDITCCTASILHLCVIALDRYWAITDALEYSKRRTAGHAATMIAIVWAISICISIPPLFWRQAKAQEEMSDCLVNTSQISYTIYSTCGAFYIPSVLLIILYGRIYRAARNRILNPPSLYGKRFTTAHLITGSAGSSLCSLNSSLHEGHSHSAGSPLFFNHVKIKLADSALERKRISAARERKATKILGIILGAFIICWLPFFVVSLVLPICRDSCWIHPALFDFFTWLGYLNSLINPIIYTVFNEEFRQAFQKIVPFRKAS

**Q.** Which results are given for `CN1CCN(c2cccc3ccc(OCC(=O)N4CCN(c5cccc6c5OCCO6)CC4)cc23)CC1`?
**A.** Ki [1]: 0.43 nM; Ki [2]: 0.45 nM; Antagonism [3]: 45%; Emax [4]: 58%; Ki [5]: 14.1 nM; EC50 [6]: 25 nM

**Q.** `Cc1cc(C)c(N2CCN(C(=O)COc3ccc4cccc(N5CCN(C)CC5)c4c3)CC2)c(C)c1` was tested. Which Ki [1] did it give?
**A.** 1.4 nM

**Q.** And the Ki [2]?
**A.** 1.9 nM

**Q.** And the Antagonism [3]?
**A.** 46%

**Q.** What about the Emax [4] of the same molecule?
**A.** 26%

**Q.** And the Ki [5]?
**A.** 117 nM

**Q.** And the EC50 [6]?
**A.** 25 nM

**Q.** For `Cc1ccccc1CN1CCN(C(=O)COc2ccc3cccc(N4CCN(C)CC4)c3c2)CC1`, which Ki [1] is on record?
**A.** 0.2 nM

**Q.** What about the Ki [2] of the same molecule?
**A.** 0.55 nM

**Q.** What about the Antagonism [3] of the same molecule?
**A.** 87%

**Q.** What about the Emax [4] of the same molecule?
**A.** < 10%

**Q.** What about the Ki [5] of the same molecule?
**A.** 22.7 nM

**Q.** And the EC50 [6]?
**A.** > 1000 nM

**Q.** Which results are given for `c1ccc2c(N3CCNCC3)cccc2c1`?
**A.** Ki [1]: 10.1 nM; Ki [2]: 6.2 nM; Antagonism [3]: 96%; Emax [4]: < 10%; Ki [5]: 9.2 nM; EC50 [6]: > 1000 nM

**Q.** `Cc1ccccc1N1CCN(C(=O)COc2ccc3cccc(N4CCN(C)CC4)c3c2)CC1` was tested. Which Ki [1] did it give?
**A.** 0.3 nM

**Q.** And the Ki [2]?
**A.** 0.69 nM

**Q.** What about the Antagonism [7] of the same molecule?
**A.** 80%

**Q.** What about the Emax [4] of the same molecule?
**A.** < 10%

**Q.** And the EC50 [6]?
**A.** > 1000 nM

**Q.** Which Ki [1] does the source give for `CN1CCN(c2cccc3ccc(OCC(=O)N4CCN(c5cccc6ccccc56)CC4)cc23)CC1` here?
**A.** 0.43 nM

**Q.** And the Ki [2]?
**A.** 0.88 nM

**Q.** And the Antagonism [3]?
**A.** 57%

**Q.** And the Emax [4]?
**A.** < 10%

**Q.** And the Ki [5]?
**A.** 114 nM

**Q.** And the EC50 [6]?
**A.** > 1000 nM

**Q.** `COc1cccc(N2CCN(C(=O)COc3ccc4cccc(N5CCN(C)CC5)c4c3)CC2)c1OC` was tested. Which Ki [1] did it give?
**A.** 0.44 nM

**Q.** And the Ki [2]?
**A.** 0.62 nM

**Q.** What about the Antagonism [3] of the same molecule?
**A.** 47%

**Q.** And the Emax [4]?
**A.** 69%

**Q.** And the Ki [5]?
**A.** 13.4 nM

**Q.** What about the EC50 [6] of the same molecule?
**A.** 30 nM

**Q.** For `COc1ccc2ccc(N3CCNCC3)cc2c1`, which Ki [1] is on record?
**A.** 2 nM

**Q.** And the Ki [2]?
**A.** 0.7 nM

**Q.** And the Antagonism [3]?
**A.** 95%

**Q.** And the Emax [4]?
**A.** < 10%

**Q.** And the Ki [5]?
**A.** 2.8 nM

**Q.** What about the EC50 [6] of the same molecule?
**A.** > 1000 nM

**Q.** How did the Ki [1] turn out when `CN1CCN(c2cccc3ccc(OCC(=O)N4CCN(c5ccccc5C#N)CC4)cc23)CC1` was run?
**A.** 0.38 nM

**Q.** What about the Ki [2] of the same molecule?
**A.** 0.51 nM

**Q.** What about the Antagonism [3] of the same molecule?
**A.** 56%

**Q.** And the Emax [4]?
**A.** 48%

**Q.** What about the Ki [5] of the same molecule?
**A.** 12.3 nM

**Q.** And the EC50 [6]?
**A.** 28 nM
